According to article PMC4367188 (ACS Chemical Neuroscience, 2015):
≈ marks a conversion by molar mass, not a printed value. Entries after “also recorded” stand apart in the source; their conditions may differ.

Assays:
[1] = molecular target: Transporter, Serotonin (5-hydroxytryptamine) (SERT) (Homo sapiens, UniProt P31645); experiment: Lead Profiling Screen radioligand binding
Glutamate, NMDA, Agonism = experiment: Lead Profiling Screen radioligand binding; details: 10 μM ML352
hCHT LV-AA = hCHT LV-AA (Homo sapiens, UniProt Q9GZV3, L531A/V532A); experiment: [3H]choline uptake in HEK 293 cells transfected with hCHT LV-AA; format: cell-based; details: ML352 at 200 or 800 nM in saturation choline transport assays
P450 2D6 = P450 2D6 (Homo sapiens, UniProt P10635); experiment: cytochrome P450 inhibition
hCHT = molecular target: T1, hCHT (Homo sapiens, UniProt Q9GZV3); experiment: [3H]HC-3 binding to membranes from HEK hCHT cells; details: for [3H]HC-3 binding Bmax: relative to control
T1 sequence (Q9GZV3 1-580): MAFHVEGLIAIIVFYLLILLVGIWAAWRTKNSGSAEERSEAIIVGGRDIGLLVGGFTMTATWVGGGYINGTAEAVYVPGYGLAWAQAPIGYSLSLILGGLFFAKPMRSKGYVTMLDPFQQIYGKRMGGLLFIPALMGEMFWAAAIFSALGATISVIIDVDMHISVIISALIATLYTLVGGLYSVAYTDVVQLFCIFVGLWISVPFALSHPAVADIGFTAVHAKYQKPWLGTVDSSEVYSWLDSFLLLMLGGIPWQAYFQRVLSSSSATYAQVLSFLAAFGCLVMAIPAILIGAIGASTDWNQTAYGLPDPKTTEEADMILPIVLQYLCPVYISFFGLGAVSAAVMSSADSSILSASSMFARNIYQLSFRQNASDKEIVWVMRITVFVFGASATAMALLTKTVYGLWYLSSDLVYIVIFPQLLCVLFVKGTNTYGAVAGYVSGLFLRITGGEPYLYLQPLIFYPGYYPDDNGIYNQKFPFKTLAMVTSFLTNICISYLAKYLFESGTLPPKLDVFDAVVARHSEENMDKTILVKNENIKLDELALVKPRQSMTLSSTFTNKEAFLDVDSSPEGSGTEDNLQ

Phorbol Ester = experiment: Lead Profiling Screen radioligand binding; details: 10 μM ML352
GABAA, Muscimol, Central = experiment: Lead Profiling Screen radioligand binding; details: 10 μM ML352
Adrenergic β1 = Adrenergic β1 (Homo sapiens, UniProt P08588); experiment: Lead Profiling Screen radioligand binding
Thyroid Hormone = experiment: Lead Profiling Screen radioligand binding; details: 10 μM ML352
ChAT = ChAT (Mus musculus, UniProt Q03059); experiment: ChAT activity in mouse forebrain extracts; format: biochemical; details: concentrations well above the CHT Ki
Estrogen Erα = Estrogen Erα (Homo sapiens, UniProt P03372); experiment: Lead Profiling Screen radioligand binding
Dopamine D1 = Dopamine D1 (Homo sapiens, UniProt P21728); experiment: Lead Profiling Screen radioligand binding
Neuropeptide Y Y1 = Neuropeptide Y Y1 (Homo sapiens, UniProt P25929); experiment: Lead Profiling Screen radioligand binding
Rolipram = experiment: Lead Profiling Screen radioligand binding; details: 10 μM ML352
GABAB1A = GABAB1A (Homo sapiens, UniProt Q9UBS5); experiment: Lead Profiling Screen radioligand binding
[2] = molecular target: serotonin transporter (SERT) (Homo sapiens, UniProt P31645); experiment: [3H]5-HT uptake in HEK293 hSERT cells; format: cell-based; details: transfected HEK 293 cells
Imidazoline I2, Central = experiment: Lead Profiling Screen radioligand binding; details: 10 μM ML352
Histamine, H3 = Histamine, H3 (Homo sapiens, UniProt Q9Y5N1); experiment: Lead Profiling Screen radioligand binding
[3] = molecular target: Sertonin (5-Hydroxytrptamine) 5-HT3 (Homo sapiens, UniProt P46098); experiment: Lead Profiling Screen radioligand binding
Potassium Channel [KATP] = experiment: Lead Profiling Screen radioligand binding; details: 10 μM ML352
Adrenergic α1D = Adrenergic α1D (Homo sapiens, UniProt P25100); experiment: Lead Profiling Screen radioligand binding
[4] = molecular target: dopamine transporter (DAT) (Homo sapiens, UniProt Q01959); experiment: [3H]DA uptake in HEK293 hDAT cells; format: cell-based; details: transfected HEK 293 cells
SERT = SERT (Mus musculus, UniProt Q60857); experiment: serotonin uptake in mouse forebrain synaptosomes; format: biochemical; details: 5 μM ML352
Method in brief: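 Crude P2 synaptosomes from forebrains of male C57BL/6J mice (8–10 weeks), taken after decapitation under urethane. Incubated 10 min at 37 °C in Krebs bicarbonate buffer with 100 nM [3H]dopamine or [3H]serotonin ± test compound. Stopped on ice, rapidly filtered, counted by scintillation. Specific uptake defined with cocaine 1 μM (DAT) or citalopram 1 μM (SERT). Protein by BCA; n = 3.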

PBS solubility = format: physicochemical; details: aqueous buffer
Calcium Channel N-Type = Calcium Channel N-Type (Rattus norvegicus, UniProt Q02294); experiment: Lead Profiling Screen radioligand binding
[5] = molecular target: Transporter, Norepinephrine (NET) (Homo sapiens, UniProt P23975); experiment: Lead Profiling Screen radioligand binding
Prostanoid EP4 = Prostanoid EP4 (Homo sapiens, UniProt P35408); experiment: Lead Profiling Screen radioligand binding
Endothelin ETA = Endothelin ETA (Homo sapiens, UniProt P25101); experiment: Lead Profiling Screen radioligand binding
Adenosine A3 = Adenosine A3 (Homo sapiens, UniProt P0DMS8); experiment: Lead Profiling Screen radioligand binding
Endothelin ETB = Endothelin ETB (Homo sapiens, UniProt P24530); experiment: Lead Profiling Screen radioligand binding
Glucocorticoid = Glucocorticoid (Homo sapiens, UniProt P04150); experiment: Lead Profiling Screen radioligand binding
Melatonin MT1 = Melatonin MT1 (Homo sapiens, UniProt P48039); experiment: Lead Profiling Screen radioligand binding
[6] = tested on: Glutamate, NMDA, Phancyclidine; experiment: Lead Profiling Screen radioligand binding; details: 10 μM ML352
Adrenergic α2A = Adrenergic α2A (Homo sapiens, UniProt P08913); experiment: Lead Profiling Screen radioligand binding

Chain of ChAT (Q03059 whole entry): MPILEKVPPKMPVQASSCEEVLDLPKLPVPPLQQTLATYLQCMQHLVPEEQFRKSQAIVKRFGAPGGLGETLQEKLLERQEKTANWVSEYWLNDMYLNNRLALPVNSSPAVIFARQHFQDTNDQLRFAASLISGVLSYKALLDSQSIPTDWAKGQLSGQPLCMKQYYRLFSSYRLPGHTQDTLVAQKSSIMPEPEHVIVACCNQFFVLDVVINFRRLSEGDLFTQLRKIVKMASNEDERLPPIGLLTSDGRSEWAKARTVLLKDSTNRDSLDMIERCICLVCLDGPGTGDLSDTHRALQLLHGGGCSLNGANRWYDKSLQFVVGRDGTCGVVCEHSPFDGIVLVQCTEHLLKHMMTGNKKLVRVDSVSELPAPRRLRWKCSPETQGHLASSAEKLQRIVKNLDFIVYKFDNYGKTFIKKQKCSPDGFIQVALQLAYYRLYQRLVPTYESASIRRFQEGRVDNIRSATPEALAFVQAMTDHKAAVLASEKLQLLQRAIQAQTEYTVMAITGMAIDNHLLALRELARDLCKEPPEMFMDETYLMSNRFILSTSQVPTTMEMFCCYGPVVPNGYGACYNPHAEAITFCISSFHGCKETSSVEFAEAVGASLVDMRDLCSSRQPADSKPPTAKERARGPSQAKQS
Chain of hCHT LV-AA (Q9GZV3 whole entry L531A/V532A): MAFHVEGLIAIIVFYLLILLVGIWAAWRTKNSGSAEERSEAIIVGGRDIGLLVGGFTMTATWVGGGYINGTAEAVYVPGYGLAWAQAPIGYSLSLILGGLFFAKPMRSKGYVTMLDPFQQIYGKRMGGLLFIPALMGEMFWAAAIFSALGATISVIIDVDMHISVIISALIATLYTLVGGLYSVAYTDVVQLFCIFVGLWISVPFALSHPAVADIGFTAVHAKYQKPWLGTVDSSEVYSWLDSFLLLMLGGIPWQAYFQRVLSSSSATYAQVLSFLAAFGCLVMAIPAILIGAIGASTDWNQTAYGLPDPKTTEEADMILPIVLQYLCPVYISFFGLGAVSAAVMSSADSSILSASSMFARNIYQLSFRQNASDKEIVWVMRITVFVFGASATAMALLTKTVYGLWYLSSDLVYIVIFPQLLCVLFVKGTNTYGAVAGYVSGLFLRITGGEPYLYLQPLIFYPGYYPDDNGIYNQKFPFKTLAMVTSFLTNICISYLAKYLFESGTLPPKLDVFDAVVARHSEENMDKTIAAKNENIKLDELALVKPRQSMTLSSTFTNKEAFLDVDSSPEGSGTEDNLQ
Chain of Endothelin ETB (P24530 27-442): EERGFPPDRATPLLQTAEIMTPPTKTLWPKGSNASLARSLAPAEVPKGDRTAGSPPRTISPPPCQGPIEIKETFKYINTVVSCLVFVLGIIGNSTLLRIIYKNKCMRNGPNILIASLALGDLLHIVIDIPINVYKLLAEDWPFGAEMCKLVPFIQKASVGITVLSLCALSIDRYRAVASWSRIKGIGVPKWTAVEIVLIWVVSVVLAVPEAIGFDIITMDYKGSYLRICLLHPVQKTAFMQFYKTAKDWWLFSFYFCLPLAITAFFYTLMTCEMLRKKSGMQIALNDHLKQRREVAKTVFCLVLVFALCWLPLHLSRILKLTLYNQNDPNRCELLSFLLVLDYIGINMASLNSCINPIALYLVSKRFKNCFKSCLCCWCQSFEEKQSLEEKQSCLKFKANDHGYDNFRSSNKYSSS
Chain of Transporter, Norepinephrine (NET) (P23975 whole entry): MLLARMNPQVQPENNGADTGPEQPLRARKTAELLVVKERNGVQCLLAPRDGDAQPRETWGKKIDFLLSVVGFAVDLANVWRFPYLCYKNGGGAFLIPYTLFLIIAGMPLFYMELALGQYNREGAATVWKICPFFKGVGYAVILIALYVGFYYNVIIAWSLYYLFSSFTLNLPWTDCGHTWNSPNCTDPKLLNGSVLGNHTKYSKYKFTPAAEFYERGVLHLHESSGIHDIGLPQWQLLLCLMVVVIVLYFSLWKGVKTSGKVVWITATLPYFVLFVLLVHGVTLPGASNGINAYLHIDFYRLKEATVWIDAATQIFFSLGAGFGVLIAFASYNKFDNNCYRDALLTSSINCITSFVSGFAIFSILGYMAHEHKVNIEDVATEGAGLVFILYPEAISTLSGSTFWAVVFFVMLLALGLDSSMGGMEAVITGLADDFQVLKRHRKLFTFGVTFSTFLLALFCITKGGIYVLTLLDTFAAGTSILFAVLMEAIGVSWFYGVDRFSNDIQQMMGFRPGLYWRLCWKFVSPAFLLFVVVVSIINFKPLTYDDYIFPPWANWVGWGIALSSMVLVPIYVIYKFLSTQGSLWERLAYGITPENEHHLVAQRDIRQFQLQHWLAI
Chain of Sertonin (5-Hydroxytrptamine) 5-HT3 (P46098 24-478): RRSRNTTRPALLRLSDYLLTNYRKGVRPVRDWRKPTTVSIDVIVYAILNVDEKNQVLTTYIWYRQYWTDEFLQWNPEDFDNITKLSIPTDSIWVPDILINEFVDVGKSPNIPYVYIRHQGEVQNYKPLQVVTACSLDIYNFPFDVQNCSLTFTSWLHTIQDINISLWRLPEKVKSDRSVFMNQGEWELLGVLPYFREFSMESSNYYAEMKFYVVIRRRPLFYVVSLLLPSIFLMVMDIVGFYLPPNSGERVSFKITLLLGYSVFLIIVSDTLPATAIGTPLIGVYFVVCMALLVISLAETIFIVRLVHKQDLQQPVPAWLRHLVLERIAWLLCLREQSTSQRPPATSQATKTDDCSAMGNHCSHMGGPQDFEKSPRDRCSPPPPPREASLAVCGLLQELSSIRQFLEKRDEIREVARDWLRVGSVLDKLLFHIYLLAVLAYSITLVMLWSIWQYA
Chain of P450 2D6 (P10635 whole entry): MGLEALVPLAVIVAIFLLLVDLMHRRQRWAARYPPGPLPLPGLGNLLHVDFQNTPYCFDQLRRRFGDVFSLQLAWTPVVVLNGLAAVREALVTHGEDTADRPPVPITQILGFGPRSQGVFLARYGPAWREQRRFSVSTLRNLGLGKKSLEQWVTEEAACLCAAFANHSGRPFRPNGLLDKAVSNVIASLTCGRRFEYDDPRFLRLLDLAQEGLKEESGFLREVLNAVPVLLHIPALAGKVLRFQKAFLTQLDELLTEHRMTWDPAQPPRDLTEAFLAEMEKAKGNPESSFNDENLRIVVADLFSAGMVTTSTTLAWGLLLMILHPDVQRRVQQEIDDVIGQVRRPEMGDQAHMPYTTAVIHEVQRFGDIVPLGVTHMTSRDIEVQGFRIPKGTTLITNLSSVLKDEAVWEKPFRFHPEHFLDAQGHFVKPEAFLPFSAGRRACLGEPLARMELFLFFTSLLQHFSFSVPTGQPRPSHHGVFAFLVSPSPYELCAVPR
Chain of Neuropeptide Y Y1 (P25929 whole entry): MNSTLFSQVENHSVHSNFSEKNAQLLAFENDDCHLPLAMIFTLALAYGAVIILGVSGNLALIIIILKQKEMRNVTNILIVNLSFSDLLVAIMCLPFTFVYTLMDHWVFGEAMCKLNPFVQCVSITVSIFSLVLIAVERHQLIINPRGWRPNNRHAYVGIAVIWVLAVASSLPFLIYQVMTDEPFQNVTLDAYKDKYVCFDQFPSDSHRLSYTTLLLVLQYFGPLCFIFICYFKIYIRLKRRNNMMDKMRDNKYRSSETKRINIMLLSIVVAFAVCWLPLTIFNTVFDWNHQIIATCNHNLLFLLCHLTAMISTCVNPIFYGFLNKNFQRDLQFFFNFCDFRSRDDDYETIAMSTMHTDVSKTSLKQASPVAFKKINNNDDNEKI
Chain of Melatonin MT1 (P48039 whole entry): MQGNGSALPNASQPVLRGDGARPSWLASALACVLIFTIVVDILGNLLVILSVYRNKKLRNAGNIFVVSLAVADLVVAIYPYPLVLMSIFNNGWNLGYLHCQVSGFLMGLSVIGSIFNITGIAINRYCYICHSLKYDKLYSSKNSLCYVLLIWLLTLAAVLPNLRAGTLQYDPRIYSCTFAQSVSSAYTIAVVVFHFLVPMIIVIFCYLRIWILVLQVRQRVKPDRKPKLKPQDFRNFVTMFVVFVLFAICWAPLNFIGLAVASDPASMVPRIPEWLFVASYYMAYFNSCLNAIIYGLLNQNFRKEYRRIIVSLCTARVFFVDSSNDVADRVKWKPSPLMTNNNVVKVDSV
Chain of Adenosine A3 (P0DMS8 whole entry): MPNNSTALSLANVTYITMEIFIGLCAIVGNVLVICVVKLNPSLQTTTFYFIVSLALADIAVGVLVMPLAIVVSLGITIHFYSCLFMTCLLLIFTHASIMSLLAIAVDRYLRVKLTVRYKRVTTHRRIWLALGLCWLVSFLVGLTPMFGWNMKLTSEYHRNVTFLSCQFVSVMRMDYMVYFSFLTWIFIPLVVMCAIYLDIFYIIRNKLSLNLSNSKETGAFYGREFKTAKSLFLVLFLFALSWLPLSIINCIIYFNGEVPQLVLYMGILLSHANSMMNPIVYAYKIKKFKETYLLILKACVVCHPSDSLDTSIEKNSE
Chain of Prostanoid EP4 (P35408 whole entry): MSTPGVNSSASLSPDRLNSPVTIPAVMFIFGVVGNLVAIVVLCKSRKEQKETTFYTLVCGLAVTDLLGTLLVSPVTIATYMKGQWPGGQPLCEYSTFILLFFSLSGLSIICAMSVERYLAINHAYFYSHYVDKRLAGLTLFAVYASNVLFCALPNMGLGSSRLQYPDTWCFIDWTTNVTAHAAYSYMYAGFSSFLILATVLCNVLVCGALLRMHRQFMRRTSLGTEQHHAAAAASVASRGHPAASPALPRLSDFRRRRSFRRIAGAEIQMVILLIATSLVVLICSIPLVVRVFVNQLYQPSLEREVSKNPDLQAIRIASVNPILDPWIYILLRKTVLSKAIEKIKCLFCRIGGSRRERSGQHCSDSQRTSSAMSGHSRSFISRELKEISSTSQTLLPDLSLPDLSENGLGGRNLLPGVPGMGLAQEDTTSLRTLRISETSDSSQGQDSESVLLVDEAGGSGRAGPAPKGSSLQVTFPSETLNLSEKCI

COc1ccc(C(=O)NCc2cc(C(C)C)no2)cc1OC1CCN(C)CC1 [ML352, N-((3-isopropylisoxazol-5-yl)methyl)-4-methoxy-3-((1-methylpiperidin-4-yl)oxy)benzamide]
inhibition at 10 µM [1]: 2% | % inhibition (Glutamate, NMDA, Agonism): 1% | mode of choline uptake inhibition (hCHT LV-AA): noncompetitively inhibits | IC50 (P450 2D6): > 30 µM | [3H]HC-3 binding Bmax (hCHT; 200 nM ML352): 80.3 ± 3.8% | [3H]HC-3 binding Bmax (hCHT; 800 nM ML352): 48.9 ± 4.1% | mode of inhibition of [3H]HC-3 binding (hCHT; transfected cell membranes, 200 and 800 nM ML352): noncompetitive inhibition | % inhibition (Phorbol Ester): 5% | % inhibition (GABAA, Muscimol, Central): 9% | inhibition at 10 µM (Adrenergic β1): 2% | % inhibition (Thyroid Hormone): 6% | inhibition of ChAT activity (ChAT): no ability; also recorded: lacks activity; also recorded: no inhibition | inhibition at 10 µM (Estrogen Erα): 4% | inhibition at 10 µM (Dopamine D1): 9% | inhibition at 10 µM (Neuropeptide Y Y1): -2% | % inhibition (Rolipram): 1% | inhibition at 10 µM (GABAB1A): -9% | inhibitory activity at SERT [2]: lack of inhibitory activity | % inhibition (Imidazoline I2, Central): 16% | inhibition at 10 µM (Histamine, H3): 7% | inhibition at 10 µM [3]: 2% | % inhibition (Potassium Channel [KATP]): 4% | inhibition at 10 µM (Adrenergic α1D): 24% | inhibitory activity at DAT [4]: lack of inhibitory activity | inhibition of SERT (SERT): fails to inhibit | solubility (PBS solubility): 98.2 ± 1.1 µM (≈ 38.1 µg/mL) | inhibition at 10 µM (Calcium Channel N-Type): -1% | inhibition at 10 µM [5]: 12% | inhibition at 10 µM (Prostanoid EP4): -7% | inhibition at 10 µM (Endothelin ETA): -3% | inhibition at 10 µM (Adenosine A3): 4% | inhibition at 10 µM (Endothelin ETB): -2% | inhibition at 10 µM (Glucocorticoid): -1% | inhibition at 10 µM (Melatonin MT1): 5% | % inhibition [6]: –5% | inhibition at 10 µM (Adrenergic α2A): 43%
